Values joined by “and” are separate entries in the source; they are usually repeats but may differ in a detail not shown here. Equal entries are not always repeated. Where two headings read alike, the source gives them in different places.
Key:
bovine spleen ADA [1] = target: T1, bovine spleen ADA (Bos taurus, UniProt P56658); assay: Cuvette fluorescence assay of ADA; format: biochemical
T1 sequence (P56658 1-363): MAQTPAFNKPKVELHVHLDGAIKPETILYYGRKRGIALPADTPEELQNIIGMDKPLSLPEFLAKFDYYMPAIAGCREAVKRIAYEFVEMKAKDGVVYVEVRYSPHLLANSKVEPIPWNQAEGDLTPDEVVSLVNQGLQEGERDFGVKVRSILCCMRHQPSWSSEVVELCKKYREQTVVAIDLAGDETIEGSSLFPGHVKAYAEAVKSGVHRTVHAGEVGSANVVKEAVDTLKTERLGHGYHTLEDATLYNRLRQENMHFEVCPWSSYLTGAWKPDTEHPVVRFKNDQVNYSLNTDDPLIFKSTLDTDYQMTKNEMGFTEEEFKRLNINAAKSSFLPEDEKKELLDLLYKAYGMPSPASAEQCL
Method in brief: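 Bovine spleen ADA, diluted to 1.15 U mL⁻¹ in 50 mM phosphate buffer pH 7.4 and kept on ice. Test compound (final 1–1000 µM, 0.1 µM for one analogue; DMSO stocks) and tzA (1 mM DMSO stock) were stirred 1 min in buffer in a quartz cuvette at 25.0 °C. ADA was then added. Emission at 410 nm (excitation 322 nm) was read every 10 s for 20 min.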

ADA [2] = conditions: non-HTS assay format; ref 8e; cited from earlier work
ADA [3] = conditions: ref Cristalli et al. 1a; cited from earlier work
bovine spleen ADA [4] = target: T1, bovine spleen ADA; assay: HTS plate-reader fluorescence assay of ADA; format: biochemical; conditions: 200 μM, initial MBP library screen, relative to negative control
[5] = converted from IC50 by Cheng-Prusoff, three independent experiments
[6] = cuvette, 25 °C, three independent experiments

Compound | IC50 (bovine spleen ADA [1]) [µM] | Ki (bovine spleen ADA [1]) [µM] | percent inhibition of ADA (bovine spleen ADA [4]) | Ki (bovine spleen ADA [1]; [5]) [µM] | IC50 (bovine spleen ADA [1]; [6]) [µM] | also measured
C[C@H]1CN=C(c2ccccc2O)O1 [Compound 6, (S)-2-(5-Methyl-4,5-dihydrooxazol-2-yl)phenol] | 194 ± 4 | 161 ± 3 | – | – | – | –
erythro-9-(2-hydroxy-3-nonyl) adenine [EHNA] | – | – | – | – | – | IC50 (ADA [2]): 0.023 ± 0.004 µM; Ki (ADA [2]): 0.019 ± 0.004 µM; Ki (ADA [3]): ~0.005 µM
C[C@@H]1CN=C(c2ccccc2O)O1 [Compound 7, (R)-2-(5-Methyl-4,5-dihydrooxazol-2-yl)phenol] | 188 ± 10 | 156 ± 8 | – | – | – | –
Oc1ccccc1-c1ncco1 [Compound 4, 2-oxazolyl phenol] | – | – | 61% | 215 ± 12 | 260 ± 14 | –
Oc1ccccc1-c1ncc[nH]1 [Compound 3, 2-imidazolyl phenol] | – | – | ~ 83% and 83% | 77 ± 14 | 93 ± 17 | –
